Source: ChEMBL document CHEMBL3085653, “Synthesis and evaluation of hexahydropyrimidines and diamines as novel hepatitis C virus inhibitors” (Eur J Med Chem, 2013)
Counter-ions that a name gives are not always drawn. Activity calls are given as the source filed them. No cut-off for these calls is given here.

Legend:
[1] = Cytotoxicity against human HuH7 cells; assay type: cell-based, Huh-7
[2] = system: Hepatitis C virus; experiment: Antiviral activity against cell culture derived HCV expressing NS5A-GFP fusion protein infected in human HuH7 cells assessed as inhibition of viral life cycle after 72 hrs by Hoechst-33342 staining-based confocal microscopy; assay type: functional, organism-based, Hepacivirus hominis; conditions: Huh-7, 72 h
[3] = system: Hepatitis C virus; experiment: Antiviral activity against HCV assessed as prevention of infectious virions release into cell culture supernatant by viral supernatant transfer assay; assay type: functional, organism-based; conditions: Hepacivirus hominis
[4] = Selectivity index, ratio of CC50 for human HuH7 cells to EC50 for cell culture derived HCV expressing NS5A-GFP fusion protein; set-up: species or system Huh-7
Outline: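 Index is CC50 divided by EC50. Both values come from the same 10-point dose response in naïve Huh-7 cells infected with NS5A-GFP HCVcc (MOI 1), read at 72 h post-infection. EC50 taken from GFP-positive infection and CC50 from Hoechst nuclei counts, by confocal imaging. Duplicates with quadruplicate measurements.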

[5] = Chemical stability in cell culture medium assessed as formation of N1,N3-dibenzylpropane-1,3-diamine at 37 degC after 2 days by LC/MS analysis; assay type: physicochemical; conditions: 48 h
Outline: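 Compound incubated with cells in culture medium at 37 °C for two days. Supernatant then analysed by LC/MS for the parent compound and the ring-opened diamine.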

[6] = Metabolic stability in liver microsomes (unknown origin) assessed as formation of N1,N3-dibenzylpropane-1,3-diamine by mass spectrum analysis; assay type: ADME, Microsome
[7] = system: Hepatitis C virus; experiment: Antiviral activity against HCV pseudoparticle expressing envelope protein E1 and E2 assessed as inhibition of E1/E2-mediated viral entry into human Huh7 cells treated for 1 hr prior to viral inoculation followed by compound washout 12 hrs post viral inoculation measured after 72 hrs by GFP reporter gene-based confocal microscopic analysis; assay type: functional, organism-based, Hepacivirus hominis; conditions: Huh-7
[8] = system: Hepatitis C virus; experiment: Antiviral activity against HCV expressing GFP infected in human HuH7 cells assessed as inhibition of viral RNA replication after 72 hrs by Hoechst-33342 staining-based confocal microscopy; assay type: functional, organism-based, Hepacivirus hominis; conditions: Huh-7, 72 h
Outline: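 Huh-7 replicon cells expressing GFP seeded at 2000 cells/well and incubated overnight, then given serially diluted compounds for 72 h. Cells fixed in 2% PFA and nuclei stained with Hoechst 33342 (10 μg/mL). Automated confocal imaging used: RNA replication read as GFP expression, cytotoxicity as nucleus counts. EC50 calculated by non-linear regression.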

Row | EC50 [2] [µM] | Stability [5] | Stability [6] | EC50 [7] [µM] | EC50 [8] [µM] | SMILES | CC50 [1] [µM] | Activity [3] | Ratio CC50/EC50 [4]
1 | > 50 | – | – | – | – | CC(C(=O)NCCCNC(=O)C(C)c1ccccc1)c1ccccc1 (stereo unspecified) | > 50 | – | –
2 | 11 | – | – | – | – | Fc1ccccc1CN1CCCN(Cc2ccccc2Cl)C1c1cccc(C(F)(F)F)c1 (stereo unspecified) | > 50 | Active | >4.5
3 | 6.5 | – | – | – | – | FC(F)(F)c1cccc(C2N(Cc3ccccc3)CCCN2Cc2ccccc2)c1 | > 50 | Active | >7.7
4 | > 50 | – | – | – | – | NCCCCNCCCN [SPERMIDINE TRIHYDROCHLORIDE] | > 50 | – | –
5 | > 50 | – | – | – | – | O=C1N(Cc2ccccc2)CCCN1Cc1ccccc1 | > 50 | Active | –
6 | 4.7 | – | – | – | – | COc1cccc(CN2CCCN(Cc3ccccc3F)C2c2ccncc2)c1 (stereo unspecified) | > 50 | Active | >11
7 | 1.6 | – | – | – | – | COc1ccc(CN2CCCN(Cc3ccc(OC)cc3)C2c2ccc(C(F)(F)F)cc2)cc1 | 34 | Active | 21
8 | > 50 | – | – | – | – | NCCCCN [PUTRESCINE DIHYDROCHLORIDE] | > 50 | – | –
9 | > 50 | – | – | – | – | CN(C)c1ccc(C2N(Cc3ccccc3)CCN2Cc2ccccc2)cc1 | > 50 | – | –
10 | 1.9 | – | – | – | – | COc1ccc(CN2CCCN(Cc3ccc(OC)cc3)C2c2ccc(F)cc2)cc1 | 38 | Active | 20
11 | 4.3 | Unstable | Unstable | 4 | > 50 | c1ccc(CN2CCCN(Cc3ccccc3)C2c2ccncc2)cc1 | > 50 | Active | >12
12 | 1.5 | – | – | – | – | COc1ccc(CN2CCCN(Cc3ccc(OC)cc3)C2c2ccncc2)cc1 | 23 | Active | 15
13 | 1.3 | – | – | – | – | CN(C)c1ccc(CN2CCCN(Cc3ccc(N(C)C)cc3)C2c2ccc(F)cc2)cc1 | 15 | Active | 12
14 | 4.6 | – | – | – | – | c1ccc(CNCCCNCc2ccccc2)cc1 | 27 | – | 5.9
15 | > 50 | – | – | – | – | CC1N(Cc2ccccc2)CCN1Cc1ccccc1 | > 50 | – | –
16 | 1.7 | – | – | – | – | c1ccc(CNCCOCCNCc2ccccc2)cc1 | 28 | – | 16
17 | 1.5 | – | – | – | – | COc1ccc(CNCCCNCc2ccc(OC)cc2)cc1 | 33 | – | 22
18 | 0.38 | – | – | – | – | COc1ccc(CNCCCCNCc2ccc(OC)cc2)cc1 | 32 | – | 84

The remaining lines, values behind:

Row | SMILES | EC50 [2] [µM] | Stability [5] | Stability [6] | EC50 [7] [µM] | EC50 [8] [µM] | CC50 [1] [µM] | Activity [3] | Ratio CC50/EC50 [4]
19 | Cc1ccc(C2N(Cc3ccccc3)CCCN2Cc2ccccc2)o1 | > 50 | – | – | – | – | > 50 | Active | –
20 | COc1ccc(CN2CCCN(Cc3ccc(OC)cc3)C2c2ccc(C#N)c(F)c2)cc1 | 1.9 | – | – | – | – | 29 | Active | 15
21 | CN(C)c1ccc(CN2CCCN(Cc3ccc(N(C)C)cc3)C2c2ccc(C(F)(F)F)cc2)cc1 | 1.5 | – | – | – | – | 23 | Active | 15
22 | CN(C)c1ccc(CN2CCCN(Cc3ccc(N(C)C)cc3)C2c2ccncc2)cc1 | 0.83 | – | – | – | – | 14 | Active | 17
23 | COc1ccc(CN2CCCC(CNc3ccc(OC)cc3)C2)cc1 (stereo unspecified) | 11 | – | – | – | – | > 50 | – | >4.7
24 | COc1ccc(CN2CCCN(Cc3ccc(OC)cc3)C2c2cccc(C(F)(F)F)c2)cc1 | 3.2 | – | – | – | – | 43 | Active | 13
25 | COc1ccc(CNCC2CCCN(Cc3ccc(OC)cc3)C2)cc1 (stereo unspecified) | 1.1 | – | – | – | – | 34.5 | – | 31
26 | c1ccc(CNCCCCCNCc2ccccc2)cc1 | 0.61 | – | – | – | – | 29 | – | 48
27 | COc1ccc(CN2CCCN(Cc3ccc(OC)cc3)C2c2ccc(C#N)cc2)cc1 | 1.5 | – | – | – | – | 20 | Active | 13
28 | CN(C)c1ccc(CNCCCNCc2ccc(N(C)C)cc2)cc1 | 0.88 | – | – | – | – | 17 | – | 19
29 | CC(CNCCCNCC(C)c1ccccc1)c1ccccc1 (stereo unspecified) | 1.2 | – | – | – | – | 18 | – | 15
30 | c1ccc(CN2CCN(Cc3ccccc3)C2c2ccncc2)cc1 | > 50 | – | – | – | – | > 50 | – | –
31 | c1ccc(NCCCCNc2ccccc2)cc1 | > 50 | – | – | – | – | > 50 | – | –
32 | CN(C)c1ccc(C2N(Cc3ccccc3)CCCN2Cc2ccccc2)cc1 | 25 | – | – | – | – | > 50 | Active | >2
33 | NCCCNCCCCNCCCN [SPERMINE] | > 50 | – | – | – | – | > 50 | – | –
34 | COc1ccc(CN2CCCN(Cc3ccc(OC)cc3)C2c2ccc(N(C)C)cc2)cc1 | 1.3 | – | – | – | – | 28 | Active | 22
35 | COc1cccc(CN2CCCN(Cc3ccccc3F)C2c2ccc(C(F)(F)F)cc2)c1 (stereo unspecified) | 2.7 | – | – | – | – | 23 | Active | 8.5
36 | CC(=O)N(CCCCN(Cc1ccccc1)C(C)=O)Cc1ccccc1 | > 50 | – | – | – | – | > 50 | – | –
37 | O=C(NCCCNC(=O)c1ccccc1)c1ccccc1 | > 50 | – | – | – | – | > 50 | – | –
38 | c1ccc(CN2CCCN(Cc3ccccc3)C2)cc1 | > 50 | – | – | – | – | > 50 | Active | –
39 | c1ccc(CCNCCCNCCc2ccccc2)cc1 | 1.1 | – | – | – | – | 12 | – | 11
40 | CC1N(Cc2ccccc2)CCCN1Cc1ccccc1 | 3.7 | – | – | – | – | > 50 | Active | >14
41 | CN(C)c1ccc(CNCCCCNCc2ccc(N(C)C)cc2)cc1 | 0.32 | – | – | – | – | 11 | – | 34
42 | c1ccc(CNCCNCc2ccccc2)cc1 | > 50 | – | – | – | – | > 50 | – | –
